Assay results from ChEMBL document CHEMBL1155534, “Tetracyclic sulfones as potent gamma-secretase inhibitors: synthesis and structure-activity relationship studies” (Bioorg Med Chem Lett, 2010).

How the values were obtained:
[1] = Inhibition of gamma secretase
[2] = Inhibition of gamma-secretase-mediated cleavage of human APP expressed in HEK293 cells assessed as reduction in amyloid beta40 production; format: cell-based
Summary of the method: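 HEK293 cells expressing human APP carrying Swedish and London mutations, in fresh medium with inhibitor for 4 h. Aβ40 in conditioned medium measured by ECL; IC50 derived.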

[3] = Inhibition of gamma-secretase-mediated cleavage of human APP expressed in HEK293 cells assessed as reduction in amyloid beta42 production; format: cell-based
[4] = biological target: hERG (KCNH2) (Homo sapiens, UniProt Q12809); experiment: Inhibition of human ERG assessed as rubidium efflux at 5 ug/ml
hERG (KCNH2), sequence (Q12809 whole entry): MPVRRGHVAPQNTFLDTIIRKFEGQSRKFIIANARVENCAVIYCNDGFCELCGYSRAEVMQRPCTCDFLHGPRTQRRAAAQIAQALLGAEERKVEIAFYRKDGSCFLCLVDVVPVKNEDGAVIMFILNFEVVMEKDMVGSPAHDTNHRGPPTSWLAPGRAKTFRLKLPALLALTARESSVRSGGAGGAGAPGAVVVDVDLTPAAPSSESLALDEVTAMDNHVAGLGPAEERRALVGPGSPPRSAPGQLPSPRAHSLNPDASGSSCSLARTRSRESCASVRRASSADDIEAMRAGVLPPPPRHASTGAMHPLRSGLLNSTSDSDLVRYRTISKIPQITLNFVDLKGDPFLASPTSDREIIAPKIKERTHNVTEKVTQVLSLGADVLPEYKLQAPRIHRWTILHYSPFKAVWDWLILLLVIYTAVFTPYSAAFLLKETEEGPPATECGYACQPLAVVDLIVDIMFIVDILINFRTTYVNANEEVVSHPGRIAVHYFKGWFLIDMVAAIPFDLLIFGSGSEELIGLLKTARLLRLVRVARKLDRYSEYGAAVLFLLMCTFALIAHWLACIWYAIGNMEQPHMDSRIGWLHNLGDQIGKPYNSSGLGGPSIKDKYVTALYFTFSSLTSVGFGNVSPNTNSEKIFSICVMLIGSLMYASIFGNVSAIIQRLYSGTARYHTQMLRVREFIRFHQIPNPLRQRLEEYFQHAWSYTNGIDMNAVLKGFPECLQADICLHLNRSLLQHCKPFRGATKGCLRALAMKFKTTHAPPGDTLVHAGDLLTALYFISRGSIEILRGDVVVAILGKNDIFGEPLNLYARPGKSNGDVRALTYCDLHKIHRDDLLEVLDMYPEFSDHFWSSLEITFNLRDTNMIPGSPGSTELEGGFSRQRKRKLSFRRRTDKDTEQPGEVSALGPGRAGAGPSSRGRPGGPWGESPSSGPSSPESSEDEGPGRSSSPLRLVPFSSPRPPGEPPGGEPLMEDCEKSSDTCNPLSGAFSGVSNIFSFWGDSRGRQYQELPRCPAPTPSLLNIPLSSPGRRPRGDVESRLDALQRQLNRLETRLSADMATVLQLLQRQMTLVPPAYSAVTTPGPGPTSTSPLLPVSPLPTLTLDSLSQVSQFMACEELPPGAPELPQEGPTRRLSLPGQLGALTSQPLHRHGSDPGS

[5] = Clearance in human hepatocyte pre million cells; format: ADME, cell-based, Liver; details: hepatocytes
[6] = Plasma protein binding in human; format: ADME, cell-free; details: read-out: PPB (converted)
[7] = tested on: Mus musculus; experiment: Reduction in amyloid beta 40 level in non-transgenic mouse plasma at 10 mg/kg, po; format: ADME, organism-based; design: dose 10 mg/kg, route oral; scale not given: the % may be the effect or the level left; details: in vivo
Summary of the method: (§1)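 Non-transgenic mice given 10 mg/kg orally; Aβ40 reduction expressed as percent relative to vehicle controls, mean values (n = 5).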

[8] = tested on: Mus musculus; experiment: Reduction in amyloid beta 40 level in non-transgenic mouse brain at 10 mg/kg, po; format: ADME, organism-based; design: dose 10 mg/kg, route oral; scale not given: the % may be the effect or the level left; details: in vivo; summary of the method: as §1

| Structure (SMILES) | IC50 [1] [nM] | IC50 [2] [nM] | IC50 [3] [nM] | hepatocyte CLint [5] [µL/min/1e6 cells] | fraction unbound [6] | Activity [7] [%] | Activity [8] [%] | inhibition at 5 ug/ml [4] [%] |
| --- | --- | --- | --- | --- | --- | --- | --- | --- |
| O=C(O)CCC1C[C@@H]2[C@@H](CC[C@@]3(S(=O)(=O)c4ccc(C(F)(F)F)cc4)c4c(F)ccc(F)c4OC[C@@H]23)NS1(=O)=O (stereo not given in full) | 17 | 40.6 | 64 | – | – | – | – | – |
| COCC1C[C@@H]2[C@@H](CC[C@@]3(S(=O)(=O)c4ccc(C(F)(F)F)cc4)c4c(F)ccc(F)c4OC[C@@H]23)NS1(=O)=O (stereo not given in full) | 9 | 7.8 | 8 | – | – | – | – | – |
| C[C@@H]1C[C@@H]2[C@@H](CC[C@@]3(S(=O)(=O)c4ccc(C(F)(F)F)cc4)c4c(F)ccc(F)c4OC[C@@H]23)NS1(=O)=O | 1.6 | 1 | 0.5 | 0.4 | 0.027 | 72 | 57 | 4 |
| CCCC1C[C@@H]2[C@@H](CC[C@@]3(S(=O)(=O)c4ccc(C(F)(F)F)cc4)c4c(F)ccc(F)c4OC[C@@H]23)NS1(=O)=O (stereo not given in full) | 5.5 | 3 | 1 | – | – | – | – | – |
| C/C=C/CC1C[C@@H]2[C@@H](CC[C@@]3(S(=O)(=O)c4ccc(C(F)(F)F)cc4)c4c(F)ccc(F)c4OC[C@@H]23)NS1(=O)=O (stereo not given in full) | 14.6 | – | – | – | – | – | – | – |
| O=S1(=O)N[C@@H]2CC[C@@]3(S(=O)(=O)c4ccc(C(F)(F)F)cc4)c4c(F)ccc(F)c4OC[C@H]3[C@@H]2CC1CCN1CCOCC1 (stereo not given in full) | 48.4 | – | – | – | – | – | – | – |

Further lines, with some results ahead:

| IC50 [1] [nM] | IC50 [2] [nM] | IC50 [3] [nM] | hepatocyte CLint [5] [µL/min/1e6 cells] | fraction unbound [6] | Activity [7] [%] | Activity [8] [%] | Structure (SMILES) | inhibition at 5 ug/ml [4] [%] |
| --- | --- | --- | --- | --- | --- | --- | --- | --- |
| 45.5 | – | – | – | – | – | – | O=S1(=O)N[C@@H]2CC[C@@]3(S(=O)(=O)c4ccc(C(F)(F)F)cc4)c4c(F)ccc(F)c4OC[C@H]3[C@@H]2CC1CCN1CCCC1 (stereo not given in full) | – |
| 48.3 | 930 | 1200 | – | – | – | – | O=C(O)CC1C[C@@H]2[C@@H](CC[C@@]3(S(=O)(=O)c4ccc(C(F)(F)F)cc4)c4c(F)ccc(F)c4OC[C@@H]23)NS1(=O)=O (stereo not given in full) | – |
| 7.7 | 7 | 2 | – | – | – | – | C=CCC1C[C@@H]2[C@@H](CC[C@@]3(S(=O)(=O)c4ccc(C(F)(F)F)cc4)c4c(F)ccc(F)c4OC[C@@H]23)NS1(=O)=O (stereo not given in full) | – |
| 60.9 | – | – | – | – | – | – | O=S1(=O)N[C@@H]2CC[C@@]3(S(=O)(=O)c4ccc(C(F)(F)F)cc4)c4c(F)ccc(F)c4OC[C@H]3[C@@H]2CC1C/C=C/c1ccccc1 (stereo not given in full) | – |
| – | – | 4 | – | – | – | – | NC(=O)CC1C[C@@H]2[C@@H](CC[C@@]3(S(=O)(=O)c4ccc(C(F)(F)F)cc4)c4c(F)ccc(F)c4OC[C@@H]23)NS1(=O)=O (stereo not given in full) | – |
| 9.5 | 3.8 | 4.9 | – | – | – | – | O=S1(=O)N[C@@H]2CC[C@@]3(S(=O)(=O)c4ccc(C(F)(F)F)cc4)c4c(F)ccc(F)c4OC[C@H]3[C@@H]2CC1CCCO (stereo not given in full) | – |
| 30 | – | – | – | – | – | – | O=S1(=O)CC[C@@H]2[C@@H](CC[C@@]3(S(=O)(=O)c4ccc(C(F)(F)F)cc4)c4c(F)ccc(F)c4OC[C@@H]23)N1 | – |
| 1.9 | 5 | 2 | 0.3 | 0.019 | 84 | 42 | CC[C@@H]1C[C@@H]2[C@@H](CC[C@@]3(S(=O)(=O)c4ccc(C(F)(F)F)cc4)c4c(F)ccc(F)c4OC[C@@H]23)NS1(=O)=O | 10 |
